Activity change, negative = inhibition and AC50 data for six compounds are collected here from PubChem BioAssay AID602269 (Broad Institute, 2012).

Molecules are shown by their SMILES. Records with an inconclusive call do not appear. The source made the active and inactive calls.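 The calls were made as follows: active = active in every separate test run, each with half-maximal potency at or below twice its top valid dose; inconclusive = test runs disagree, or a flat partial drop, or poor fit; inactive = inactive in every test run, including signal rising instead.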

Test system in one experiment: not listed separately
Put plainly: decrease of heat-induced HSF-1 GFP reporter, dose response, NIH3T3 R4-3T3 cells, GFP/RFP, dry powder (AID 602269). The note with it: R4-3T3 NIH3T3 HSF-1 GFP / Tet-On RFP fluorescence, 48 h; at 26 µM (top of the series). The procedure, abridged: (§1)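 Material: R4-3T3 mouse NIH3T3 fibroblasts with heat-shock-element GFP and Tet-On RFP reporters. Benchmarks: positive control Didemnin B, 400 nM. Reagent: doxycycline 2 µg/mL final and heat shock. Detection: bottom-read fluorescence, GFP ex 485/em 535 nm, RFP ex 550/em 595 nm. Times: 2 h 42 °C shock, then 48 h 37 °C.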
Regarding `CCc1ccc(NC(=O)C2C3CCC(O3)C2C(=O)O)cc1` (stereo unspecified), the activity change, negative = inhibition was -14.3% (inactive).

The next experiment deals with R4-3T3 NIH3T3 HSF-1 GFP / Tet-On RFP fluorescence, 48 h. The description is as above.
Settings: not given
An outline of the steps: as §1
Usually AC50 stands for the concentration giving half of the maximal activity seen. As for `CC1=NNC(=O)/C1=C\c1cn(-c2ccccc2)nc1-c1ccc(Cl)cc1`, the AC50 was 1270 nM.
The same measure, in the same setting: to `O=C(CCl)N1CCCC1c1ccc2c(c1)OCCO2` (stereo unspecified) belongs 1180 nM; to `CC(C)(C)C(=O)NC(=S)NNC(=O)c1sc2ccccc2c1Cl`, 4550 nM.
For the compound `O=C1C=C(NCCN2CCOCC2)C(=O)c2cnccc21`, the AC50 was 2280 nM.
As for `Oc1ccc(Br)cc1/C=N/Nc1ccccn1`, the AC50 was 994 nM.
